Reference: ChEMBL document CHEMBL4014350, “Alkoxyurea-Based Histone Deacetylase Inhibitors Increase Cisplatin Potency in Chemoresistant Cancer Cell Lines” (J Med Chem, 2017)

Columns and labels:
[1] = target: T1, Histone deacetylase 1/6 (Homo sapiens) (UniProt Q13547+Q9UBN7); experiment: Inhibition of HDAC1/HDAC6 in human Cal27CisR cells assessed as potentiation of cisplatin-induced cytotoxicity by measuring fold reduction in cisplatin IC50 at 0.5 uM preincubated for 48 hrs followed by cisplatin treatment measured after 72 hrs by MTT assay relative to cisplatin alone; assay type: cell-based
T1 sequence (Q13547 whole entry, looked up): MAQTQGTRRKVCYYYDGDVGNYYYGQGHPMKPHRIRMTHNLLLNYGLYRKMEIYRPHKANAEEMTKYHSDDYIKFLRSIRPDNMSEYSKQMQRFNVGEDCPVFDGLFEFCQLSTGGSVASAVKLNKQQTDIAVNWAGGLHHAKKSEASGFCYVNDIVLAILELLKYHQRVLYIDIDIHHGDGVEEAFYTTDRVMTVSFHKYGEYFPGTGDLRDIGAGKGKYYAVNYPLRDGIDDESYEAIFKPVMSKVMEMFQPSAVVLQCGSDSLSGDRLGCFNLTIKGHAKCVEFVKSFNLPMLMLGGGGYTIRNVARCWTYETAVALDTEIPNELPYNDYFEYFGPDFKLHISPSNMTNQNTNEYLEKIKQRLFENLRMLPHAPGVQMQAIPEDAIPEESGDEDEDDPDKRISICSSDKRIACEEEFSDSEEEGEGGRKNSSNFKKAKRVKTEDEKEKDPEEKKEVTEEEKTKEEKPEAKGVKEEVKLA
T1 sequence (Q9UBN7 whole entry, looked up): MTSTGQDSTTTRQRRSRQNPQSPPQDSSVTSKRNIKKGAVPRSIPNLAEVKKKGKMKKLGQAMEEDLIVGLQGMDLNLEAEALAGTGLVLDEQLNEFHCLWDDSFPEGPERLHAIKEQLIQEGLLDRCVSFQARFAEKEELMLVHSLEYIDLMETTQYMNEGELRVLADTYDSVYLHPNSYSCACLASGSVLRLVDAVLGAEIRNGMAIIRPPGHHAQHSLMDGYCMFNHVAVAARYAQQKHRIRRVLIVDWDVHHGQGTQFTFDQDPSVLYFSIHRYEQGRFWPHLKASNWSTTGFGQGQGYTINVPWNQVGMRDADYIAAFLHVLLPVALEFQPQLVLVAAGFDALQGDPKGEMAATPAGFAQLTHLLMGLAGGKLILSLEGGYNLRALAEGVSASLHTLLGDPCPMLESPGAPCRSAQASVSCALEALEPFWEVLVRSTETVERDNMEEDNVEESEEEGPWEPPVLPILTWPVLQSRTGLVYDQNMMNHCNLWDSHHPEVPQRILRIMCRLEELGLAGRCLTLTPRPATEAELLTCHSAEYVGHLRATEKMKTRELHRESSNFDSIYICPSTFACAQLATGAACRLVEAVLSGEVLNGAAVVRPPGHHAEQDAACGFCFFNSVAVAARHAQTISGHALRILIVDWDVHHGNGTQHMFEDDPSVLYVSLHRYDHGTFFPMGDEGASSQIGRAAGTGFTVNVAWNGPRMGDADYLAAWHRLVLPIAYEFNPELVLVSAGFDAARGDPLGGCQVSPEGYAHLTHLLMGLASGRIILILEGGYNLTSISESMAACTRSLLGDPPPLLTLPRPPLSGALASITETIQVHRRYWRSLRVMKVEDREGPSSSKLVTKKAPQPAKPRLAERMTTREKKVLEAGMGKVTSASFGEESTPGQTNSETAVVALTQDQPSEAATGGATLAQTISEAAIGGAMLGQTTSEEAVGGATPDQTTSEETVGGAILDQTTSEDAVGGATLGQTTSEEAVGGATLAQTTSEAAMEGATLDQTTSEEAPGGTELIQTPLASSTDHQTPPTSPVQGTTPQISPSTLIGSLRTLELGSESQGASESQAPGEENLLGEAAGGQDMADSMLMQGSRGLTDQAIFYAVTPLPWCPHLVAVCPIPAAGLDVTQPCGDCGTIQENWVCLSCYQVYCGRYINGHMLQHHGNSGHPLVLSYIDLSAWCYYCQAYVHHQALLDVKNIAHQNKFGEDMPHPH
In short: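 Cal27CisR cells were pretreated 48 h with 0.5 μM inhibitor, then exposed to increasing cisplatin concentrations for 72 h, with IC50 by MTT. The shift factor is the IC50 of cisplatin alone divided by the IC50 of the combination. Data are mean ± SEM of pooled independent experiments (at least three), each in triplicate, and significance was tested by t test (p < 0.05).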

CAL-27 [2] = experiment: Potentiation of 0.316 uM cisplatin-induced cytotoxicity against human CAL27 cells assessed as decrease in cell viability by measuring combination index at 400 uM preincubated for 48 hrs followed by cisplatin treatment measured after 72 hrs by MTT assay; assay type: functional; settings: in the assay text read “at 400 nM” for “at 400 uM”
In short: (§1)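 Cal27 and cisplatin-resistant Cal27CisR cells were preincubated with the HDAC inhibitor for 48 h, then given cisplatin in combination. Viability was read by MTT after 72 h. The combination index was computed by the Chou–Talalay method: CI > 1 is antagonism, CI = 1 is additive, and CI < 0.9 is synergism. Points with fraction affected below 0.20 were flagged.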

[3] = Inhibition of HDAC in human CAL27 cells using Boc-Lys(epsilon-Ac)-AMC as substrate preincubated for 18 hrs followed by substrate addition measured after 3 hrs by fluorescence assay; assay type: cell-based; settings: CAL-27
[4] = Antiproliferative activity against human Cal27CisR cells measured after 72 hrs by MTT assay; assay type: functional, cell-based
[5] = target: T1, Histone deacetylase 1/6 (Homo sapiens); experiment: Inhibition of HDAC1/HDAC6 in human Cal27CisR cells assessed as potentiation of 5 uM cisplatin-induced cytotoxicity by measuring combination index at 100 nM preincubated for 48 hrs followed by cisplatin treatment measured after 72 hrs by MTT assay
CAL-27 [6] = experiment: Potentiation of 1 uM cisplatin-induced cytotoxicity against human CAL27 cells assessed as decrease in cell viability by measuring combination index at 100 uM preincubated for 48 hrs followed by cisplatin treatment measured after 72 hrs by MTT assay; assay type: functional; settings: in the assay text read “at 100 nM” for “at 100 uM”; in short: as §1
CAL-27 [7] = experiment: Potentiation of 0.5 uM cisplatin-induced cytotoxicity against human CAL27 cells assessed as decrease in cell viability by measuring combination index at 100 uM preincubated for 48 hrs followed by cisplatin treatment measured after 72 hrs by MTT assay; assay type: functional; settings: in the assay text read “at 100 nM” for “at 100 uM”; in short: as §1
[8] = target: T1, Histone deacetylase 1/6 (Homo sapiens); experiment: Inhibition of HDAC1/HDAC6 in human Cal27CisR cells assessed as potentiation of 5 uM cisplatin-induced cytotoxicity by measuring combination index at 400 uM preincubated for 48 hrs followed by cisplatin treatment measured after 72 hrs by MTT assay; assay type: cell-based; in short: as §1
CAL-27 [9] = experiment: Potentiation of 5 uM cisplatin-induced cytotoxicity against human CAL27 cells assessed as decrease in cell viability by measuring combination index at 300 uM preincubated for 48 hrs followed by cisplatin treatment measured after 72 hrs by MTT assay; assay type: functional; settings: in the assay text read “at 300 nM” for “at 300 uM”
In short: (§2)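 HDAC inhibitor was added 48 h before cisplatin, then cells were exposed to cisplatin for 72 h and viability was read by MTT assay. Combination index was computed by the Chou–Talalay method: CI > 1 is antagonism, CI = 1 additive, CI < 0.9 synergism. Points with fraction affected below 0.20 were flagged.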

CAL-27 [10] = experiment: Potentiation of 5 uM cisplatin-induced cytotoxicity against human CAL27 cells assessed as decrease in cell viability by measuring combination index at 800 uM preincubated for 48 hrs followed by cisplatin treatment measured after 72 hrs by MTT assay; assay type: functional; settings: in the assay text read “at 800 nM” for “at 800 uM”; in short: as §2
[11] = target: T1, Histone deacetylase 1/6 (Homo sapiens); experiment: Inhibition of HDAC1/HDAC6 in human Cal27CisR cells assessed as potentiation of 10 uM cisplatin-induced cytotoxicity by measuring combination index at 200 uM preincubated for 48 hrs followed by cisplatin treatment measured after 72 hrs by MTT assay; assay type: cell-based
In short: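 Cal27CisR cells preincubated 48 h with the HDAC inhibitor, then exposed to cisplatin for 72 h. Viability read by MTT. Combination index calculated by the Chou–Talalay method: CI > 1 antagonism, CI = 1 additive, CI < 0.9 synergism. Points with fraction affected below 0.20 are flagged. Values are the mean of three experiments.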

CAL-27 [12] = experiment: Potentiation of 0.316 uM cisplatin-induced cytotoxicity against human CAL27 cells assessed as decrease in cell viability by measuring combination index at 700 uM preincubated for 48 hrs followed by cisplatin treatment measured after 72 hrs by MTT assay; assay type: functional; settings: in the assay text read “at 700 nM” for “at 700 uM”; in short: as §1
CAL-27 [13] = experiment: Potentiation of 1 uM cisplatin-induced cytotoxicity against human CAL27 cells assessed as decrease in cell viability by measuring combination index at 400 uM preincubated for 48 hrs followed by cisplatin treatment measured after 72 hrs by MTT assay; assay type: functional; in short: as §2
[14] = target: T1, Histone deacetylase 1/6 (Homo sapiens); experiment: Inhibition of HDAC1/HDAC6 in human Cal27CisR cells assessed as potentiation of 5 uM cisplatin-induced cytotoxicity by measuring combination index at 300 nM preincubated for 48 hrs followed by cisplatin treatment measured after 72 hrs by MTT assay
CAL-27 [15] = experiment: Potentiation of 0.316 uM cisplatin-induced cytotoxicity against human CAL27 cells assessed as decrease in cell viability by measuring combination index at 300 uM preincubated for 48 hrs followed by cisplatin treatment measured after 72 hrs by MTT assay; assay type: functional; settings: in the assay text read “at 300 nM” for “at 300 uM”; in short: as §1
CAL-27 [16] = experiment: Potentiation of 2 uM cisplatin-induced cytotoxicity against human CAL27 cells assessed as decrease in cell viability by measuring combination index at 200 uM preincubated for 48 hrs followed by cisplatin treatment measured after 72 hrs by MTT assay; assay type: functional; settings: in the assay text read “at 200 nM” for “at 200 uM”; in short: as §2
Homo sapiens = organism: Homo sapiens; experiment: Selectivity index, ratio of IC50 for recombinant full length human C-terminal FLAG/His-tagged HDAC1 expressed in baculovirus infected sf9 cells to IC50 for full length human recombinant N-terminal GST-tagged HDAC6 expressed in baculovirus infected sf9 cells
In short: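 Ratio of isolated-enzyme IC50 values. HDAC1, HDAC6 and HDAC8 IC50s were each the mean ± SD of three independent experiments.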

CAL-27 [17] = experiment: Potentiation of 5 uM cisplatin-induced cytotoxicity against human CAL27 cells assessed as decrease in cell viability by measuring combination index at 100 uM preincubated for 48 hrs followed by cisplatin treatment measured after 72 hrs by MTT assay; assay type: functional; settings: in the assay text read “at 100 nM” for “at 100 uM”; in short: as §2
CAL-27 [18] = experiment: Potentiation of 0.316 uM cisplatin-induced cytotoxicity against human CAL27 cells assessed as decrease in cell viability by measuring combination index at 100 uM preincubated for 48 hrs followed by cisplatin treatment measured after 72 hrs by MTT assay; assay type: functional; settings: in the assay text read “at 100 nM” for “at 100 uM”; in short: as §1

Row | IC50 [3] [nM] | Compound | fold change (FC) [1] | CI (CAL-27 [2]) | IC50 [4] [nM] | CI [5] | CI (CAL-27 [6]) | CI (CAL-27 [7]) | CI [8] | CI (CAL-27 [9]) | CI (CAL-27 [10]) | CI [11] | CI (CAL-27 [12]) | CI (CAL-27 [13]) | CI [14] | CI (CAL-27 [15]) | CI (CAL-27 [16]) | Ratio IC50 (Homo sapiens) | CI (CAL-27 [17]) | CI (CAL-27 [18])
1 | 500 | COc1cc(NC(=O)NOCCCCCC(=O)NO)c2nc(OC)cc(C)c2c1 | 11.2 | 0.97 | 1300 | 0.66 | <0.2 | <0.2 | 0.19 | 0.32 | 0.69 | 0.21 | 0.82 | 0.51 | 0.25 | <0.2 | 0.33 | 15 | 0.26 | <0.2
2 | 900 | COc1cc(NC(=O)NOCCCCCC(=O)NO)c2ncccc2c1 | – | – | 1300 | – | – | – | – | – | 0.36 | – | – | – | – | – | – | < 15 | – | –
3 | 600 | COc1cc(NC(=O)NOCCCCCC(=O)NO)c2nccc(C)c2c1 | 8.2 | <0.2 | 1300 | < 0.2 | <0.2 | <0.2 | 0.56 | 0.25 | 0.38 | 0.48 | 0.68 | 0.39 | < 0.2 | <0.2 | 0.39 | < 15 | 0.5 | <0.2
